Measurements from ChEMBL document CHEMBL3272198, “Preparation and in vitro antifungal activities of some quinolizidine derived hemiaminals and beta-tert-amino sulfides” (1976).
Activity calls are given as the source filed them. No cut-off for these calls is given here.

Columns and labels:
Histoplasma capsulatum [1] = assay: Antifungal activity against Histoplasma capsulatum Darling isolate 1098 at 1 ug/ml after 3 weeks (reference value: 28 mm); type: functional; conditions: Darling isolate 1098, 504 h, read-out: DIZ
Histoplasma capsulatum [2] = assay: Antifungal activity against Histoplasma capsulatum Darling isolate 1106 at 1 ug/ml after 3 weeks (reference value: 31 mm); type: functional; conditions: Darling isolate 1106, 504 h, read-out: DIZ
Blastomyces dermatitidis [3] = assay: Antifungal activity against Blastomyces dermatitidis Gilchrist & Stokes isolate 1099 at 1 ug/ml after 3 weeks (reference value: 34 mm); type: functional; conditions: Gilchrist & Stokes isolate 1099, 504 h, read-out: DIZ
In short: (§1)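 Mycelial phase grown on Sabouraud dextrose agar at 25°C. Agar pH was set to 6 before the test solution was added and was 5.0-5.5 after. Test solutions contained HOAc and Me2SO, and solvent and blank controls were included. Each quadrant was center-inoculated with a 2 × 2 mm piece of a 2-week-old mycelial culture. Colony diameter was measured weekly for 3 weeks and reported as total increments (mm). Duplicates were run.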

Histoplasma capsulatum [4] = assay: Antifungal activity against Histoplasma capsulatum Darling isolate 1098 at 1 ug/ml after 2 weeks (reference value: 21 mm); type: functional; conditions: Darling isolate 1098, 336 h, read-out: DIZ
Blastomyces dermatitidis [5] = assay: Antifungal activity against Blastomyces dermatitidis Gilchrist & Stokes isolate 1107 at 1 ug/ml after 1 week (reference value: 20 mm); type: functional, organism-based; in short: as §1
Histoplasma capsulatum [6] = assay: Antifungal activity against Histoplasma capsulatum Darling isolate 1106 at 1 ug/ml after 1 week (reference value: 14 mm); type: functional; conditions: Darling isolate 1106, 168 h, read-out: DIZ
Sporotrichum = assay: Antifungal activity against Sporotrichum schenckii Hektoen & Perkins (1109) at 40 to 80 ug/ml after 2 weeks; type: functional, organism-based
In short: (§2)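 Compound in aqueous HOAc/Me2SO was filter-sterilized and mixed into melted (50°) Sabouraud dextrose agar. Agar pH was 7.0-7.5 before addition and 6.0-6.5 after, giving final levels of 10-100 μg/ml. Quadrant plates were center-inoculated with a 2 × 2 mm piece of a 2-week-old mycelial culture, sealed and kept at 25°C. Colony expansion was measured weekly, with solvent and blank controls, in duplicate.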

Trichophyton rubrum = assay: Antifungal activity against Trichophyton rubrum Castellani Sab.1112 at 40 to 80 ug/ml after 2 weeks; type: functional, organism-based; in short: as §2

SMILES	zone of inhibition at 1 µg/mL (Histoplasma capsulatum [1]) [mm]	zone of inhibition at 1 µg/mL (Histoplasma capsulatum [2]) [mm]	zone of inhibition at 1 µg/mL (Blastomyces dermatitidis [3]) [mm]	zone of inhibition at 1 µg/mL (Histoplasma capsulatum [4]) [mm]	Activity (Blastomyces dermatitidis [5])	zone of inhibition at 1 µg/mL (Histoplasma capsulatum [6]) [mm]	diameter of the inhibition zone (DIZ) (Sporotrichum)	diameter of the inhibition zone (DIZ) (Trichophyton rubrum)
C[C@@H]1[C@H](O)[C@@H](C)/C=C/C=C/C=C/C=C/C=C/C=C/C=C/[C@H](O[C@@H]2O[C@H](C)[C@@H](O)[C@H](N)[C@@H]2O)C[C@@H]2O[C@](O)(C[C@@H](O)C[C@@H](O)[C@H](O)CC[C@@H](O)C[C@@H](O)CC(=O)O[C@H]1C)C[C@H](O)[C@H]2C(=O)O [AMPHOTERICIN B]	28	24	19	19	inactive	9	–	–
C[C@@H]1CC[C@@H](c2ccoc2)N2C(O)[C@@](C)(Sc3ccccc3)CC[C@@H]12 (stereo partly drawn)	–	–	–	–	–	–	Active	Active
